Laboratory results taken from ChEMBL document CHEMBL2176968, “Identification of less lipophilic riminophenazine derivatives for the treatment of drug-resistant tuberculosis” (J Med Chem, 2012).
Converted amounts (≈) assume the structure as drawn.

Tests used:
[1] = test system: Vero; experiment: Cytotoxicity against african green monkey Vero cells after 48 hrs by MTT assay; assay type: cell-based; details: Chlorocebus sabaeus
How it was run: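 Vero cells were exposed to compound. The IC50 was taken as the concentration inhibiting 50% of growth relative to an untreated control.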

[2] = test system: Mus musculus; experiment: Acute toxicity in mouse assessed as survival at 500 mg/kg, po measured for 7 days; assay type: organism-based; design: dose 500 mg/kg, route oral; details: in vivo, 168 h
How it was run: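 Mice given one oral dose of 500 mg/kg, then observed for 7 days. The number of surviving mice was recorded.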

[3] = Selectivity index, ratio of IC50 for african green monkey Vero cells to MIC for Mycobacterium tuberculosis H37Rv ATCC 27294; assay type: functional
[4] = test system: Mycobacterium tuberculosis; experiment: Antimycobacterial activity against Mycobacterium tuberculosis H37Rv ATCC 27294 after 7 days by microplate Alamar blue assay; assay type: functional; details: H37Rv ATCC 27294, 168 h
How it was run: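 Run in 96-well plates against M. tuberculosis H37Rv using the Alamar Blue read-out. The MIC was taken as the lowest concentration giving >90% growth inhibition.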

[5] = Half life in BALB/c mouse at 20 mg/kg, po; assay type: ADME, organism-based; design: dose 20 mg/kg, route oral; details: in vivo
[6] = AUC (0 to 24 hrs) in BALB/c mouse at 20 mg/kg, po; assay type: ADME, organism-based; design: time < 24 hr, dose 20 mg/kg, route oral; details: plasma
[7] = Octanol-water partition coefficient, log P of the compound; assay type: physicochemical
[8] = Cmax in BALB/c mouse at 20 mg/kg, po; assay type: ADME, organism-based; design: dose 20 mg/kg, route oral; details: in vivo

With COc1ncccc1Nc1cc2nc3ccccc3n(-c3ccc(Br)cc3)c-2c/c1=N\C1CCOCC1 the IC50 [1] was greater than 64 µg/mL, the Activity [2] was “Non-toxic” and the “Selectivity Index” value [3] was 3200. It also gave an MIC [4] of 0.02 µg/mL (≈ 0.0359 µM).

For COc1ncccc1Nc1cc2nc3ccccc3n(-c3ccc(Br)cc3)c-2c/c1=N\C1CCC(OC)CC1 (stereo not drawn), the IC50 [1] was greater than 64 µg/mL, the Activity [2] was “Non-toxic” and the “Selectivity Index” value [3] was 2065. The MIC [4] was 0.031 µg/mL (≈ 0.053 µM).

In the case of COC1CCC(/N=c2\cc3n(-c4ccc(Br)cc4)c4ccccc4nc-3cc2Nc2cccnc2C)CC1 (stereo not drawn), the IC50 [1] is reported as 41.8 µg/mL (≈ 73.6 µM), the Activity [2] is reported as “Toxic” and the “Selectivity Index” value [3] is reported as 2788. For the same compound, the MIC [4] was 0.015 µg/mL (≈ 0.0264 µM).

COc1ncccc1Nc1cc2nc3ccccc3n(-c3ccc(OC(F)(F)F)cc3)c-2c/c1=N\C1CCC(OC)CC1 (stereo not drawn) gave an IC50 [1] greater than 64 µg/mL, a half-life [5] of 41.2 h and an AUC(0-t) at 24 h [6] of 24100 ng·h/mL. The Activity [2] was “Non-toxic”, the “Selectivity Index” value [3] was 4000 and the MIC [4] was 0.016 µg/mL (≈ 0.0271 µM). For the same compound, the logP [7] was 4.52 and the Cmax [8] was 1300 ng/mL.

With Fc1ccc(-n2c3c/c(=N\CCN4CCOCC4)c(Nc4cccnc4)cc-3nc3ccccc32)cc1 the IC50 [1] was 15.1 µg/mL (≈ 30.5 µM), the “Selectivity Index” value [3] was 30 and the MIC [4] was 0.5 µg/mL (≈ 1.01 µM).

In the case of FC(F)(F)Oc1ccc(-n2c3c/c(=N\C4CCOCC4)c(Nc4cccnc4)cc-3nc3ccccc32)cc1, the IC50 [1] is reported as greater than 64 µg/mL, the “Selectivity Index” value [3] is reported as 2133 and the MIC [4] is reported as 0.03 µg/mL (≈ 0.0564 µM).

With COC1CCC(/N=c2\cc3n(-c4ccc(OC(F)(F)F)cc4)c4ccccc4nc-3cc2Nc2cccnc2)CC1 (stereo not drawn) the IC50 [1] was 4.52 µg/mL (≈ 8.08 µM), the “Selectivity Index” value [3] was 151 and the MIC [4] was 0.03 µg/mL (≈ 0.0536 µM).

With CN1CCC(/N=c2\cc3n(-c4ccc(OC(F)(F)F)cc4)c4ccccc4nc-3cc2Nc2cccnc2)CC1 the IC50 [1] was 4.48 µg/mL (≈ 8.23 µM), the “Selectivity Index” value [3] was 18 and the MIC [4] was 0.25 µg/mL (≈ 0.459 µM).

With CC(C)CN1CCC(/N=c2\cc3n(-c4ccc(OC(F)(F)F)cc4)c4ccccc4nc-3cc2Nc2cccnc2)CC1 the IC50 [1] was 5.6 µg/mL (≈ 9.55 µM), the “Selectivity Index” value [3] was 93 and the MIC [4] was 0.06 µg/mL (≈ 0.102 µM).

In the case of FC(F)(F)Oc1ccc(-n2c3c/c(=N\CCN4CCOCC4)c(Nc4cccnc4)cc-3nc3ccccc32)cc1, the IC50 [1] is reported as 16.1 µg/mL (≈ 28.8 µM), the “Selectivity Index” value [3] is reported as 129 and the MIC [4] is reported as 0.125 µg/mL (≈ 0.223 µM).

For FC(F)(F)c1ccc(-n2c3c/c(=N\C4CCOCC4)c(Nc4cccnc4)cc-3nc3ccccc32)cc1, the IC50 [1] was greater than 64 µg/mL, the “Selectivity Index” value [3] was 512 and the MIC [4] was 0.125 µg/mL (≈ 0.242 µM).

In the case of COC1CCC(/N=c2\cc3n(-c4ccc(C(F)(F)F)cc4)c4ccccc4nc-3cc2Nc2cccnc2)CC1 (stereo not drawn), the IC50 [1] is reported as 28.3 µg/mL (≈ 52.2 µM), the “Selectivity Index” value [3] is reported as 945 and the MIC [4] is reported as 0.03 µg/mL (≈ 0.0552 µM).

For CN1CCC(/N=c2\cc3n(-c4ccc(C(F)(F)F)cc4)c4ccccc4nc-3cc2Nc2cccnc2)CC1, the IC50 [1] was 10.4 µg/mL (≈ 19.6 µM), the “Selectivity Index” value [3] was 83 and the MIC [4] was 0.125 µg/mL (≈ 0.236 µM).

With CC(C)CN1CCC(/N=c2\cc3n(-c4ccc(C(F)(F)F)cc4)c4ccccc4nc-3cc2Nc2cccnc2)CC1 the IC50 [1] was 27 µg/mL (≈ 47.3 µM), the “Selectivity Index” value [3] was 450 and the MIC [4] was 0.06 µg/mL (≈ 0.105 µM).

With FC(F)(F)c1ccc(-n2c3c/c(=N\CCN4CCOCC4)c(Nc4cccnc4)cc-3nc3ccccc32)cc1 the IC50 [1] was 19.9 µg/mL (≈ 36.5 µM), the “Selectivity Index” value [3] was 159 and the MIC [4] was 0.125 µg/mL (≈ 0.23 µM).

With Brc1ccc(-n2c3c/c(=N\C4CCOCC4)c(Nc4cccnc4)cc-3nc3ccccc32)cc1 the IC50 [1] was 4.48 µg/mL (≈ 8.51 µM), the “Selectivity Index” value [3] was 27 and the MIC [4] was 0.163 µg/mL (≈ 0.31 µM).

In the case of COC1CCC(/N=c2\cc3n(-c4ccc(Br)cc4)c4ccccc4nc-3cc2Nc2cccnc2)CC1 (stereo not drawn), the IC50 [1] is reported as 1.88 µg/mL (≈ 3.39 µM), the “Selectivity Index” value [3] is reported as 30 and the MIC [4] is reported as 0.062 µg/mL (≈ 0.112 µM).

With COc1ncccc1Nc1cc2nc3ccccc3n(-c3ccc(Cl)cc3)c-2c/c1=N\C(C)C the IC50 [1] was greater than 64 µg/mL, the “Selectivity Index” value [3] was 2133 and the MIC [4] was 0.03 µg/mL (≈ 0.0638 µM).

COc1ncccc1Nc1cc2nc3ccccc3n(-c3ccc(Cl)cc3)c-2c/c1=N\C1CCOCC1 gave an IC50 [1] greater than 64 µg/mL, a half-life [5] of 6.62 h and an AUC(0-t) at 24 h [6] of 33100 ng·h/mL. For the same compound, the Activity [2] was “Non-toxic”, the “Selectivity Index” value [3] was 4000 and the MIC [4] was 0.016 µg/mL (≈ 0.0312 µM). It also gave a logP [7] of 4.15 and a Cmax [8] of 2010 ng/mL.

COc1ncccc1Nc1cc2nc3ccccc3n(-c3ccc(Cl)cc3)c-2c/c1=N\C1CCC(OC)CC1 (stereo not drawn) gave an IC50 [1] greater than 64 µg/mL, a half-life [5] of 7 h and an AUC(0-t) at 24 h [6] of 43900 ng·h/mL. The Activity [2] was “Non-toxic”, the “Selectivity Index” value [3] was 4000 and the MIC [4] was 0.016 µg/mL (≈ 0.0296 µM). It also gave a logP [7] of 3.74 and a Cmax [8] of 3010 ng/mL.

For COC1CCC(/N=c2\cc3n(-c4ccc(Cl)cc4)c4ccccc4nc-3cc2Nc2cccnc2C)CC1 (stereo not drawn), the IC50 [1] was 35.1 µg/mL (≈ 67.1 µM), the Activity [2] was “Toxic” and the “Selectivity Index” value [3] was 3195. It also gave an MIC [4] of 0.011 µg/mL (≈ 0.021 µM).

COC1CCC(/N=c2\cc3n(-c4ccc(Cl)cc4)c4ccccc4nc-3cc2Nc2ccc(C)nc2)CC1 (stereo not drawn) showed an IC50 [1] of 50.9 µg/mL (≈ 97.1 µM), a half-life [5] of 16.1 h and an AUC(0-t) at 24 h [6] of 22100 ng·h/mL. For the same compound, the Activity [2] was “Non-toxic”, the “Selectivity Index” value [3] was 3180 and the MIC [4] was 0.016 µg/mL (≈ 0.0305 µM). For the same compound, the logP [7] was 4.11 and the Cmax [8] was 1560 ng/mL.

Work on COc1ncccc1Nc1cc2nc3ccccc3n(-c3ccc(F)cc3)c-2c/c1=N\C1CCC(OC)CC1 (stereo not drawn) yielded an IC50 [1] greater than 64 µg/mL, a half-life [5] of 7.9 h and an AUC(0-t) at 24 h [6] of 45400 ng·h/mL. For the same compound, the Activity [2] was “Non-toxic”, the “Selectivity Index” value [3] was 4000 and the MIC [4] was 0.016 µg/mL (≈ 0.0306 µM). For the same compound, the logP [7] was 4.82 and the Cmax [8] was 3650 ng/mL.
